Laboratory results taken from PubChem BioAssay.
Inconclusive results are not listed.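 How the source made its calls, unless noted: active means cell viability at or below a set limit in both duplicate runs, the limit being the all-compound median minus 4 SD (cut at about 23% in these data, passing the limit was not always enough); inconclusive means no clear call, values can overlap the other calls; inactive means the rest.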

Assays:
[1] = OD615 S. cerevisiae growth inhibition, permissive medium, pilot counter-assay, permissive growth control for S. cerevisiae lifespan shortening project (AID 705;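 active means growth inhibition above 25% in both replicates, a cutoff set 3 SD above the mean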); settings: OD615, 24 h, at 10 µM, hits give high values
Outline: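 System: Engineered DeaD yeast | Buffer or medium: SC raffinose/galactose permissive medium | Incubation: Cells pre-grown 4 h, then 24 h compound exposure, 30 °C humidified | Measured by: Absorbance (optical density) at 615 nm | Read-out: Reduction in yeast growth (OD615)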

[2] = Restrictive medium S. cerevisiae growth inhibition, OD615, pilot screen of yeast lifespan reduction project, restrictive growth control (AID 706;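 active means growth inhibition above a set limit, 3 SD over mean compound inhibition, in both replicates, cut at about 43% in these data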;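 further: modified DeaD lifespan yeast strain shifted to restrictive glucose medium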); settings: OD615, 48 h, at 10 µM, hits give high values
Outline: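 Material: modified S. cerevisiae; Medium: glucose-based CSMM-D restrictive medium; Compound dosing: one concentration, 10 µM final, 0.25% DMSO; Incubation: 48 h compound exposure at 30 °C; Measured by: OD615.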

[3] = viability gain of MRP-1-high H69AR cells under doxorubicin, pilot screen, MRP-1 activator project, CellTiter-Glo, duplicate (AID 807;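 active means viability increase at or above a cutoff of the median across tested compounds plus 3 SD, cut at about 8.5% in these data, passing the limit was not always enough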;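 further: compound pretreatment 18-22 h then 72 h combined with doxorubicin; 0% = doxorubicin alone and 100% = vehicle without doxorubicin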); settings: H69AR viability with doxorubicin, CellTiter-Glo luminescence; at 10 µM; hits give high values
[4] = growth suppression of beta-catenin knockout HCT116, pilot screen, human colon tumor cells (AID 823); settings: CellTiter-Glo, 60 h, at 10 µM, hits give low values;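 further: 0% = wells killed by 20 µM Hyamine and 100% = untreated DMSO cell wells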
[5] = growth suppression of PTEN-deleted HCT116, pilot screen, cell-based, HCT116 clonal line, CellTiter-Glo (AID 824;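 active means viability at or below 27.92% in each of two runs, the all-compound median minus 4 SD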;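 further: 0% = 20 µM Hyamine control and 100% = vehicle cell control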); settings: 60 h, at 10 µM, hits give low values
[6] = inhibitors of the yeast RAM network, pilot screen, dse1pr::URA3 reporter, 5-FOA selection (AID 869;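 active means inhibition over a set limit, the all-compound mean plus 3 SD, in both replicate runs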;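 further: 0% = DMSO wells with no growth and 100% = 10 µM 1-NA-PP1 with full growth; RAM network block rescues cells from 5-FOA so hits raise OD615 growth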); settings: S. cerevisiae dse1pr::URA3 5-FOA growth, OD615, 2 d; at 10 µM; hits give high values; strain carries analog-sensitive mutant Cbk1 kinase
[7] = RAM signaling pathway blockade in yeast – S. cerevisiae, Pdr1DBD-CYC8 efflux-inhibited sensitized strain, primary screen (AID 1298;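 active means RAM network inhibition above 8.4% in each of two replicates, 3 SD over the compound average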;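 further: 0% = DMSO untreated cells without growth and 100% = 10 µM 1-NA-PP1 full growth; higher means more yeast growth rescued from 5-FOA killing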); settings: S. cerevisiae cbk1-as DSE1-URA3 strain, 5-FOA growth OD615, 2 d; at 50 µM; hits give high values

O=C(O)CC(C(=O)NC1CCCCC1)C1CCCO1 (configuration not stated)
inactive: growth inhibition [1] -1.02% | growth inhibition [2] -15.1% | viability increase [3] -1.68% | viability [4] 98.3% | viability [5] 102% | inhibition [6] 0.36% | RAM network inhibition [7] 1.76%

COc1ccc(N2C(=O)C3CCCN3C2c2cc(OC)c(OC)cc2OC)cc1 (configuration not stated)
inactive: growth inhibition [1] 8.35% | growth inhibition [2] 5.12% | viability increase [3] -3.74% | viability [4] 102% | viability [5] 90.4% | inhibition [6] 0.47% | RAM network inhibition [7] 7.38%

COc1ccc(-c2c(C)oc3cc(O)cc(O)c3c2=O)cc1OC
inactive: growth inhibition [1] -12.4% | growth inhibition [2] -5.23% | viability increase [3] -1.14% | viability [4] 109% | viability [5] 93.8% | inhibition [6] 1.01% | RAM network inhibition [7] 4.79%

CC1CC(C)CN(CCCNC(=O)CNC(=O)Cn2ccc3ccccc3c2=O)C1 (configuration not stated)
inactive: growth inhibition [1] -3% | growth inhibition [2] -19.7% | viability increase [3] -0.78% | viability [4] 104% | viability [5] 98.9% | inhibition [6] 0.76% | RAM network inhibition [7] 2.22%

CC(CC1C(C#N)=C(N)OC2=C1C(=O)CCC2)c1ccccc1 (configuration not stated)
inactive: growth inhibition [1] -23.1% | growth inhibition [2] -13.3% | viability increase [3] -1.89% | viability [4] 98.6% | viability [5] 99.3% | inhibition [6] 0.91% | RAM network inhibition [7] 5.88%

Oc1c(C(c2cccc(F)c2)N2CCN(Cc3ccccc3)CC2)sc2ncnn12 (configuration not stated)
inactive: growth inhibition [1] -6.58% | growth inhibition [2] 3.16% | viability increase [3] -0.83% | viability [4] 87.7% | viability [5] 80.7% | inhibition [6] 0.05% | RAM network inhibition [7] -2.27%

COc1ccc(CC(NC(=O)c2ccccc2)C(=O)NCC(=O)O)cc1 (configuration not stated)
inactive: growth inhibition [1] -3.04% | growth inhibition [2] -2.91% | viability increase [3] -0.14% | viability [4] 95.2% | viability [5] 101% | inhibition [6] 1.44% | RAM network inhibition [7] -0.37%

O=C1CC(c2ccco2)Sc2nc3ccccc3n21 (configuration not stated)
inactive: growth inhibition [1] -10.5% | growth inhibition [2] 13.4% | viability increase [3] -3.98% | viability [4] 67.2% | viability [5] 80.3% | inhibition [6] 0.365% | RAM network inhibition [7] 1.62%

Cc1ccc(C)c(SCC(=O)OCC(=O)Nc2ccc(S(=O)(=O)N3CCOCC3)cc2)c1
inactive: growth inhibition [1] -20.4% | growth inhibition [2] -17.7% | viability increase [3] -1.73% | viability [4] 97.8% | viability [5] 92.9% | inhibition [6] 1.02% | RAM network inhibition [7] 5.86%

CN(C)S(=O)(=O)c1ccc(C(=O)Nc2ccc(Cl)cc2)cc1
inactive: growth inhibition [1] -3.1% | growth inhibition [2] -5.55% | viability increase [3] -1.63% | viability [4] 77.5% | viability [5] 88.8% | inhibition [6] 2.33% | RAM network inhibition [7] 3.74%

Clc1ccc(CSc2nnc(-c3ccccn3)n2Cc2ccco2)c(Cl)c1
inactive: growth inhibition [1] -2.3% | growth inhibition [2] 11.9% | viability increase [3] -3.47% | viability [4] 70.2% | viability [5] 64.1% | inhibition [6] 1.68% | RAM network inhibition [7] 7.51%

CCOC(=O)c1c(-c2ccc(C)o2)csc1N
inactive: growth inhibition [1] 4.88% | growth inhibition [2] 0.615% | viability increase [3] -2.73% | viability [4] 97% | viability [5] 93.8% | inhibition [6] 1.57% | RAM network inhibition [7] 4.1%

COc1cc(C(=O)NCCc2cn3ccccc3n2)cc(OC)c1OC
inactive: growth inhibition [1] -9.42% | growth inhibition [2] -6.93% | viability increase [3] -2.78% | viability [4] 98.4% | viability [5] 95.9% | inhibition [6] 2.1% | RAM network inhibition [7] 2.62%

CCOC(=O)NCCc1ccc(OC)cc1
inactive: growth inhibition [1] -4.17% | growth inhibition [2] 5.72% | viability increase [3] 1.36% | viability [4] 99.9% | viability [5] 95.8% | inhibition [6] 1.83% | RAM network inhibition [7] 0.56%

O=C(Nc1nc2c(s1)CCCC2)c1ccc(Br)o1
inactive: growth inhibition [1] 6.52% | growth inhibition [2] -10.8% | viability increase [3] -4.11% | viability [4] 62.4% | viability [5] 64.6% | inhibition [6] 1.8% | RAM network inhibition [7] 4.86%

N#CC1=C(O)CCCn2c1nc1ccccc1c2=O
inactive: growth inhibition [1] -3.3% | growth inhibition [2] -18% | viability increase [3] -0.39% | viability [4] 97% | viability [5] 97% | inhibition [6] 2.41% | RAM network inhibition [7] 0.01%
